Published values collected from several papers.
Organism: Trypanosoma cruzi
Observed: parasite growth

Compound	assay	test system	setting	IC50
Cc1cc(NC(=O)Nc2ccc3c(c2)OC(F)(F)O3)cc(C(F)(F)F)n1		TULAHUEN	intracellular, amastigote	1.1 µM
O=C(N[C@@H](Cc1ccccc1)C(=O)c1noc(-c2ccccc2)n1)[C@H](Cc1ccccc1)NC(=O)N1CCOCC1		TULAHUEN	intracellular, amastigote	27.7 µM
c1ccc(C2CCN(c3nc(-c4cnn5c4CCCC5)nc4ccccc34)C2)nc1 (stereo not drawn)	imaging	U2OS	intracellular, amastigote	4.31 µM
CCCCCCCCCCCCCC#CC(=O)O		rat Myoblast	intracellular, amastigote	80 µM
CC1CS(=O)(=O)CCN1/N=C/c1ccc([N+](=O)[O-])o1 (stereo not drawn)			epimastigote	2.4 µM
O=C(N[C@@H](Cc1ccccc1)C(=O)c1nc2ccccc2o1)[C@H](Cc1ccccc1)NC(=O)N1CCOCC1		TULAHUEN	intracellular, amastigote	31.5 µM
COc1ccc(Nc2nc(-c3cccnc3)nc3ccccc23)cc1	imaging	U2OS	intracellular, amastigote	6.33 µM
O=C(N[C@@H](Cc1ccccc1)C(=O)c1c[nH]nn1)[C@H](Cc1ccccc1)NC(=O)N1CCOCC1		TULAHUEN	intracellular, amastigote	> 64 µM
c1ccc(CN2CCN(c3nc(-c4ccccn4)nc4ccccc34)CC2)cc1	imaging	U2OS	intracellular, amastigote	3 µM
O=C(N[C@@H](Cc1ccccc1)C(=O)c1ncc(-c2ccccc2)o1)[C@H](Cc1ccccc1)NC(=O)N1CCOCC1		TULAHUEN	intracellular, amastigote	29.1 µM
O=C(Cn1ccnc1[N+](=O)[O-])NCc1ccccc1		TULAHUEN	intracellular, amastigote	1.2 µM
O=C(Cn1ccnc1[N+](=O)[O-])NCc1ccccc1		NIH3T3, TULAHUEN	96 h, intracellular, amastigote	1.12 µM
C=C1CC[C@H]2C(C)=CC[C@H]3C(=C)C(=O)O[C@@H]3[C@@H]12			72 h, epimastigote	1.9 µM
C[Si](C)(C)c1cc(C(=O)[C@H](Cc2ccccc2)NC(=O)[C@H](Cc2ccccc2)NC(=O)N2CCOCC2)no1 (single isomer, unassigned)		TULAHUEN	intracellular, amastigote	> 64 µM
Cn1ccnc1-c1nc(N2CCCCC2)c2ccccc2n1	imaging	U2OS	intracellular, amastigote	3.89 µM
